Measured values published in ChEMBL document CHEMBL1240482, “Synthesis and antiproliferative evaluation of certain indeno[1,2-c]quinoline derivatives. Part 2” (J Med Chem, 2010).
Active and inactive are the calls of the source. The calls are words filed in the database; no cut-off is given here.

Experiments:
DNA topoisomerase 1 = target: T1, DNA topoisomerase 1 (Homo sapiens, UniProt P11387); assay: Inhibition of human topoisomerase 1 assessed as decrease in pBR322 mobility on agarose gel by electrophoresis
T1 sequence (P11387 whole entry): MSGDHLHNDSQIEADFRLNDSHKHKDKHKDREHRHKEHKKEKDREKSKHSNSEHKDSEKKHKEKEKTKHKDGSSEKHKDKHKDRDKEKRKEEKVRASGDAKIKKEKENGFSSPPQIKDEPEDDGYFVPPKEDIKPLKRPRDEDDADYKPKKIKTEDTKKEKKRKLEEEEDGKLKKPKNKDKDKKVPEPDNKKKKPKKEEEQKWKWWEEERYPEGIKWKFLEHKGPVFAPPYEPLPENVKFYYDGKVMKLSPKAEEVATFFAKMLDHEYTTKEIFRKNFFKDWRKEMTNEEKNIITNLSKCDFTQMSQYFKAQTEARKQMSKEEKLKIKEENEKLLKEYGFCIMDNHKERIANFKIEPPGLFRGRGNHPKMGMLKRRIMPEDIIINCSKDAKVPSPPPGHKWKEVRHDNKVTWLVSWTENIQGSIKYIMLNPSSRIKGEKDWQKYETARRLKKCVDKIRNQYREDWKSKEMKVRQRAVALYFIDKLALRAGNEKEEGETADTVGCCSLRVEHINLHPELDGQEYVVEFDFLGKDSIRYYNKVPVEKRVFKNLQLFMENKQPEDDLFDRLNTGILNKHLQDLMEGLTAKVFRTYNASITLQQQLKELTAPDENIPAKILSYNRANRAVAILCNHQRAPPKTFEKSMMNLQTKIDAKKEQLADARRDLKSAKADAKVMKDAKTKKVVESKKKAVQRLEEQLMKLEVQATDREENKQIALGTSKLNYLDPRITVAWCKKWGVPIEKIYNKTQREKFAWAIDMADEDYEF
Summary of the method: (§1)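 Enzyme preincubated with compound before DNA addition; reaction run 30 min at 37 °C and stopped with SDS. Products resolved on 1% agarose, stained with ethidium bromide, quantified by densitometry.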

Homo sapiens = species: Homo sapiens; assay: Inhibition of human topoisomerase 2 assessed as decrease in pBR322 mobility on agarose gel at 10 uM by electrophoresis; summary of the method: as §1
Nucleic Acid = assay: Binding affinity to pBR322; format: nucleic-acid assay; conditions: Escherichia coli
[1] = target: T2, DNA topoisomerase 1 (Homo sapiens) (UniProt P11387); assay: Inhibition of human topoisomerase 1 assessed as decrease in pBR322 mobility on agarose gel at 10 uM by electrophoresis; summary of the method: as §1
T2 sequence (whole entry): T1 sequence (P11387 whole entry)

Detroit 551 [2] = assay: Selectivity index, ratio of IC50 for human Detroit 551 cells to IC50 for human BT-483 cells; format: functional
PC-3 = assay: Cytotoxicity against human PC3 cells after 48 hrs by MTT assay; format: functional; conditions: PC-3, 48 h
Summary of the method: (§2)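 Cells grown in DMEM with 10% FBS at 37 °C and 5% CO2, seeded at 5 × 10^3 per well and allowed 24 h before drug. Serial dilutions from DMSO stocks applied for 48 h. MTT (2 mg/mL in PBS) added for 2 h, formazan dissolved in DMSO, absorbance read at 570 nm. GI50 interpolated by linear regression from at least three points in the 20-80% range; three independent experiments.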

SAS [3] = assay: Selectivity index, ratio of IC50 for human Detroit 551 cells to IC50 for human SAS cells; format: functional
Detroit 551 [4] = assay: Selectivity index, ratio of IC50 for human Detroit 551 cells to IC50 for human PC3 cells; format: functional
[5] = Cytotoxicity against human SKHep cells after 48 hrs by MTT assay; format: functional; summary of the method: as §2
HeLa [6] = assay: Cytotoxicity against human HeLa cells after 48 hrs by MTT assay; format: functional; summary of the method: as §2
A549 = assay: Cytotoxicity against human A549 cells after 48 hrs by MTT assay; format: functional; conditions: A549, 48 h; summary of the method: as §2
[7] = Cytotoxicity against human Detroit 551 cells after 48 hrs by MTT assay; format: cell-based; summary of the method: as §2
Detroit 551 [8] = assay: Selectivity index, ratio of IC50 for human Detroit 551 cells to IC50 for human A549 cells; format: functional
HeLa [9] = assay: Selectivity index, ratio of IC50 for human Detroit 551 cells to IC50 for human HeLa cells; format: functional
[10] = Inhibition of human topoisomerase 2 assessed as decrease in pBR322 mobility on agarose gel by electrophoresis; summary of the method: as §1
[11] = Cytotoxicity against human BT-483 cells after 48 hrs by MTT assay; format: functional; conditions: BT-483, 48 h; summary of the method: as §2
Detroit 551 [12] = assay: Selectivity index, ratio of IC50 for human Detroit 551 cells to IC50 for human SKHep cells; format: functional
SAS [13] = assay: Cytotoxicity against human SAS cells after 48 hrs by MTT assay; format: functional; summary of the method: as §2

Row | IC50 (DNA topoisomerase 1) | inhibition (Homo sapiens) | Activity (Nucleic Acid) | inhibition [1] | IC50 [10] | Compound | RatioGI50 (Detroit 551 [2]) | GI50 (PC-3) | RatioGI50 (SAS [3]) | RatioGI50 (Detroit 551 [4]) | GI50 [5] | GI50 (HeLa [6]; read-out: GI50) | GI50 (HeLa [6]; read-out: pGI50 (converted)) | GI50 (A549) | GI50 at 48 h [7] | RatioGI50 (Detroit 551 [8]) | RatioGI50 (HeLa [9]) | GI50 [11] | RatioGI50 (Detroit 551 [12]) | GI50 (SAS [13])
1 | 7.4 µM | 46% | Active | 73% | 10.2 µM | COc1ccc2c(c1)/C(=N\OCCN(C)C)c1c-2c(O)nc2ccccc12 | 2.38 | 5.34 µM | 8.73 | 1.8 | 2.56 µM | 0.23 µM | 0.229 µM | 1 µM | 9.6 µM | 9.6 | 41.74 | 4.04 µM | 3.75 | 1.1 µM
2 | 16.5 µM | 50% | Active | 28% | 10.1 µM | COc1ccc2c(c1)/C(=N\OCCN1CCCCC1)c1c-2cnc2ccccc12 | 1.22 | 6.38 µM | 0.88 | 0.99 | 5.26 µM | 2.67 µM | 2.69 µM | 8.48 µM | 6.3 µM | 0.74 | 2.36 | 5.17 µM | 1.2 | 7.18 µM
3 | 8.2 µM | 80% | Active | 67% | 6.5 µM | COc1ccc2c(c1)/C(=N\OCCN1CCCC1)c1c-2cnc2ccccc12 | 2.02 | 2.32 µM | 5.29 | 2.71 | 1.51 µM | 0.45 µM | 0.447 µM | 1.54 µM | 6.29 µM | 4.08 | 13.98 | 3.11 µM | 4.17 | 1.19 µM
